Calls of active or inactive are those of the source. The rule behind the calls is not given here.
Experiments:
[1] = biological target: Cyclin-dependent kinase 5/CDK5 activator 1 (Homo sapiens) (UniProt Q00535+Q15078); experiment: Inhibition of CDK5/P25 at 10 uM; assay type: protein-complex assay
[2] = biological target: T1, 3-phosphoinositide-dependent protein kinase 1 (Homo sapiens, UniProt O15530); experiment: Inhibition of PDK1 by Z'-LYTE kinase activity assay
T1 sequence (O15530 whole entry): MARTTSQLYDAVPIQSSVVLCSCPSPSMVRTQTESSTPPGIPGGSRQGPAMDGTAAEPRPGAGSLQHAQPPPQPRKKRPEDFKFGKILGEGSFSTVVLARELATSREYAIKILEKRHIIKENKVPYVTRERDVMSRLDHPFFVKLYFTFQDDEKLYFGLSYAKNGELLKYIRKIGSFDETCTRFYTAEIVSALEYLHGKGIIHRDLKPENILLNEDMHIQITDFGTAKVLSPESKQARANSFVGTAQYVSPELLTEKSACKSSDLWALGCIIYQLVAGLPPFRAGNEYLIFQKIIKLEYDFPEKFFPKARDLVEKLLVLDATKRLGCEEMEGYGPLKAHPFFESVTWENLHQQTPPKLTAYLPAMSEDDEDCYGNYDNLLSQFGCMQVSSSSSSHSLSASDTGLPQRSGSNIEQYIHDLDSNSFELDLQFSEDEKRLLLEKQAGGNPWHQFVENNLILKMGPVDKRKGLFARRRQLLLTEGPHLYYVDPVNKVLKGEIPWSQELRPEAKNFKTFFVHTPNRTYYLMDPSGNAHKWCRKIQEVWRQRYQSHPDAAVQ

[3] = biological target: Vascular endothelial growth factor receptor 3 (Homo sapiens) (UniProt P35916); experiment: Inhibition of FLT4 at 10 uM
[4] = Inhibition of DNA-PK at 10 uM
[5] = tested on: Liver microsomes; experiment: Metabolic stability in rat liver microsomes; assay type: ADME, Microsome
Summary of the method: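 Rat liver microsomes (1 mg/ml protein) with 4µM compound in 50mM phosphate pH 7.2. Pre-incubated 5 min at 37.5 °C, then started with 2mM NADPH and run 1 h. Samples taken every 15 min, quenched in methanol with internal standard, analyzed by LC-MS. Duplicate runs alongside two control compounds of known half-life. Half-life reported.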

[6] = biological target: Myosin light chain kinase 2, skeletal/cardiac muscle (Homo sapiens) (UniProt Q9H1R3); experiment: Inhibition of MYLK2 at 10 uM
[7] = tested on: PC-3; experiment: Growth inhibition of human PC3 cells after 72 hrs by ATPlite assay; assay type: functional; conditions: PC-3, 72 h
Summary of the method: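 Cells seeded at about 3000 per well, grown 24 h, then given fresh medium and test compound in triplicate at 0.5 to 100µM in DMSO (0.5% final). Exposure 72 h at 37 °C, 5% CO₂. Viability measured by ATPlite luminescence and normalized to DMSO-treated controls. GI50 obtained by curve fitting. HeLa cultured in DMEM/10% FBS; MCF7, MDA-MB-231 and PC3 cultured in RPMI+GlutaMAX/10% FBS.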

[8] = biological target: T2, Phosphatidylinositol 4,5-bisphosphate 3-kinase catalytic subunit delta isoform (Homo sapiens, UniProt O00329); experiment: Inhibition of PI3Kdelta; conditions: read-out: I50
T2 sequence (O00329 whole entry): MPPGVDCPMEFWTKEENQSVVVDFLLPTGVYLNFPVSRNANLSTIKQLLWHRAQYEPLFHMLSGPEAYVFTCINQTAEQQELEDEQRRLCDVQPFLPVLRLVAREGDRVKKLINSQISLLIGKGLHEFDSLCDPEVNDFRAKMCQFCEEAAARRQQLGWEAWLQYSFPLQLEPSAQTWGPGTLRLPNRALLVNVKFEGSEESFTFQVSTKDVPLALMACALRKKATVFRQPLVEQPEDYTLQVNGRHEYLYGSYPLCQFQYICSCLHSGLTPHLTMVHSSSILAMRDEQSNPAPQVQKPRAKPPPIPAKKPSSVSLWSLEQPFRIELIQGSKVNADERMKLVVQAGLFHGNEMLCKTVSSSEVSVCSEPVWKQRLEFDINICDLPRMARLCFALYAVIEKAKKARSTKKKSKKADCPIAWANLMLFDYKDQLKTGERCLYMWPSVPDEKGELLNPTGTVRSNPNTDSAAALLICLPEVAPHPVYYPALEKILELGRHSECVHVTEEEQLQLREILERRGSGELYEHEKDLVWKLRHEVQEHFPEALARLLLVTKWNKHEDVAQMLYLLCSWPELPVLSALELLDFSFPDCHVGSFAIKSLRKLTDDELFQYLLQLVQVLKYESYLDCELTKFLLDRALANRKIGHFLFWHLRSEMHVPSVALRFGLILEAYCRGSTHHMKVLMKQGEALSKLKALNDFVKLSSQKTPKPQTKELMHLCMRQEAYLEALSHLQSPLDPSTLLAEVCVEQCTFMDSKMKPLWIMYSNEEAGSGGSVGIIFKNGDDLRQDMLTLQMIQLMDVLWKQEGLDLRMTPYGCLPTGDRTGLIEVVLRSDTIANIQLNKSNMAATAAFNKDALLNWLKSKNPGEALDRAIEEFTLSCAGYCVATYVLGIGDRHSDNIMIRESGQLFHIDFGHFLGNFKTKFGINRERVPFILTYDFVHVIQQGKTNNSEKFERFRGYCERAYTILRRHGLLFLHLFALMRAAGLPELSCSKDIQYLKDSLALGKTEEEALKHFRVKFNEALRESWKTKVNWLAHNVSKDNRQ

[9] = biological target: Leucine-rich repeat serine/threonine-protein kinase 2 (Homo sapiens) (UniProt Q5S007); experiment: Inhibition of LRKK2 at 10 uM
[10] = tested on: Platelet-derived growth factor receptor alpha (Homo sapiens), P16234 [V561D]; experiment: Inhibition of PDGFRA V561D mutant at 10 uM
[11] = biological target: Dual specificity protein kinase CLK2 (Homo sapiens) (UniProt P49760); experiment: Inhibition of CLK2 at 10 uM
[12] = biological target: NT-3 growth factor receptor (Homo sapiens) (UniProt Q16288); experiment: Inhibition of NTRK3 at 10 uM
[13] = tested on: U-87MG ATCC; experiment: Growth inhibition of human U87 cells grown as spheroids assessed reduction in decrease in spheroid volumes reated consecutively for 6 days by hanging drop method; assay type: functional, cell-based
Summary of the method: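 U87 glioblastoma spheroids formed by hanging drop, 200 cells per 20 µl drop, inverted for 5 days in a humidity chamber. Spheroids moved onto 1% low-melt agarose-coated wells. Compound or DMSO added every 24 h for 6 days. Volume (µm³) calculated from length and width measured with an optical micrometer. Four independent experiments.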

[14] = biological target: Inhibitor of nuclear factor kappa-B kinase subunit alpha (Homo sapiens) (UniProt O15111); experiment: Inhibition of IKKalpha at 10 uM
[15] = biological target: Interleukin-1 receptor-associated kinase 1 (Homo sapiens) (UniProt P51617); experiment: Inhibition of IRAK1 at 10 uM
[16] = biological target: Maternal embryonic leucine zipper kinase (Homo sapiens) (UniProt Q14680); experiment: Inhibition of MELK at 10 uM
[17] = biological target: Mitogen-activated protein kinase 9 (Homo sapiens) (UniProt P45984); experiment: Inhibition of JNK2 at 10 uM
[18] = biological target: Mitogen-activated protein kinase kinase kinase kinase 4 (Homo sapiens) (UniProt O95819); experiment: Inhibition of MAP4K4 at 10 uM
Sequence of Mitogen-activated protein kinase kinase kinase kinase 4 (Homo sapiens) (O95819 2-1239 limits assumed): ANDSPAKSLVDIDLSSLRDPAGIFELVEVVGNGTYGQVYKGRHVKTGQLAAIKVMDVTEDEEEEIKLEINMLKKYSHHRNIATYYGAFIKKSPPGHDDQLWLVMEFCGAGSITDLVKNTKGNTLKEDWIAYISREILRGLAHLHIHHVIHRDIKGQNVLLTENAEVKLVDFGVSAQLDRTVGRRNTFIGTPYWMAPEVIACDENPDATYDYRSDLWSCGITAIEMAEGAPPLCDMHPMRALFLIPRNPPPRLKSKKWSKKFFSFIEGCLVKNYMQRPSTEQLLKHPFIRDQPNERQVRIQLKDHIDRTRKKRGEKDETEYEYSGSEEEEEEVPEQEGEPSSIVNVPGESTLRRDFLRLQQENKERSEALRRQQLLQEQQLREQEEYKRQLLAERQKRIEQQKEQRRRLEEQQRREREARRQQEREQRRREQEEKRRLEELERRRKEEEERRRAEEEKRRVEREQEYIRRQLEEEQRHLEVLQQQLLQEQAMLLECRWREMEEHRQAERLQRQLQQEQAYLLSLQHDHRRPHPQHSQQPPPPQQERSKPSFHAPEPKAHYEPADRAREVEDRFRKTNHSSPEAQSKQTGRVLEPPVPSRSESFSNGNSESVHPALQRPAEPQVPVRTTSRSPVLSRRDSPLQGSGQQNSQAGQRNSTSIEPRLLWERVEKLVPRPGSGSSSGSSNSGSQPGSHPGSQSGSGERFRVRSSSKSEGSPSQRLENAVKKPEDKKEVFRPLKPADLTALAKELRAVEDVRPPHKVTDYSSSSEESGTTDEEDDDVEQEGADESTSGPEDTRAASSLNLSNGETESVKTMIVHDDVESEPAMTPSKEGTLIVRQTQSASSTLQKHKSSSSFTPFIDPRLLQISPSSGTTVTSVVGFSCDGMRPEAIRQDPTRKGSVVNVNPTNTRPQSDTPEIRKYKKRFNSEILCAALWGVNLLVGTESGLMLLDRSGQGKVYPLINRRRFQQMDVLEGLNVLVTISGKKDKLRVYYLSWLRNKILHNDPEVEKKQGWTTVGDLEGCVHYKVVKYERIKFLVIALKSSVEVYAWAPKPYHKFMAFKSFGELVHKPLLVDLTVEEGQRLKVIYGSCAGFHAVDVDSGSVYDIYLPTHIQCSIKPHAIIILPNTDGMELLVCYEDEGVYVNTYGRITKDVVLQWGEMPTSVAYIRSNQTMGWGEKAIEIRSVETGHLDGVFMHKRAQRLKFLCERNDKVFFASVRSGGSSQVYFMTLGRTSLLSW

Sequence of Myosin light chain kinase 2, skeletal/cardiac muscle (Homo sapiens) (Q9H1R3 whole entry): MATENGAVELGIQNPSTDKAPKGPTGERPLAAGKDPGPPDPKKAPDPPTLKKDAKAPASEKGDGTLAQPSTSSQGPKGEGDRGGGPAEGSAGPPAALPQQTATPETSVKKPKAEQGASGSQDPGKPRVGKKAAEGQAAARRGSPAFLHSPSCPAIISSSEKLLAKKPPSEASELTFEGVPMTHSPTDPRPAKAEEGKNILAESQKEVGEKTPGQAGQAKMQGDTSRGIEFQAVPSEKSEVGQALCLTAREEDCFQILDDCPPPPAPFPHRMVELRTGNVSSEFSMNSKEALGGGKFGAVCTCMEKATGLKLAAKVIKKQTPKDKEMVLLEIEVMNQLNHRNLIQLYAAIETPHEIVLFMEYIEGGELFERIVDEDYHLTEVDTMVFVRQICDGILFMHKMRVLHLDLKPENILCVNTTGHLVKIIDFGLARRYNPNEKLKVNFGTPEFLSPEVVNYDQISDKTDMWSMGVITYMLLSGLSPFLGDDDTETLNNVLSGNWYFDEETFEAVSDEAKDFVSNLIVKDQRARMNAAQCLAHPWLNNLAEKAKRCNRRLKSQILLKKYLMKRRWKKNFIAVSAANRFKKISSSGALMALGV
Sequence of Cyclin-dependent kinase 5/CDK5 activator 1 (Homo sapiens) (Q00535 whole entry): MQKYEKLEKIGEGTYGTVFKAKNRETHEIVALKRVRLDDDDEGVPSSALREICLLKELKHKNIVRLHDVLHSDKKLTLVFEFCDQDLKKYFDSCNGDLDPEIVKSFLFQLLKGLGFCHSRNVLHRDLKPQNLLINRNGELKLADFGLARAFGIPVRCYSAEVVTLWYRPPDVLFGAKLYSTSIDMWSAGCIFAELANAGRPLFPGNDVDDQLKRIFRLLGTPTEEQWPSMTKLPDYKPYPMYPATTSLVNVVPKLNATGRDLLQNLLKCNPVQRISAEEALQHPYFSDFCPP
Sequence of Cyclin-dependent kinase 5/CDK5 activator 1 (Homo sapiens) (Q15078 99-307 partner limits assumed): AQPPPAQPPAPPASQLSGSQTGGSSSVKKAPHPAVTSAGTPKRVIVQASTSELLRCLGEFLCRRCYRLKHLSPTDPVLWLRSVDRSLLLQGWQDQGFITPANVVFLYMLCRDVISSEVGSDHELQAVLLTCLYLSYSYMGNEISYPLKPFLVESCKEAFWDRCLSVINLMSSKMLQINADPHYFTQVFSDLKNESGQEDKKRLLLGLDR
Sequence of Dual specificity protein kinase CLK2 (Homo sapiens) (P49760 whole entry, looked up): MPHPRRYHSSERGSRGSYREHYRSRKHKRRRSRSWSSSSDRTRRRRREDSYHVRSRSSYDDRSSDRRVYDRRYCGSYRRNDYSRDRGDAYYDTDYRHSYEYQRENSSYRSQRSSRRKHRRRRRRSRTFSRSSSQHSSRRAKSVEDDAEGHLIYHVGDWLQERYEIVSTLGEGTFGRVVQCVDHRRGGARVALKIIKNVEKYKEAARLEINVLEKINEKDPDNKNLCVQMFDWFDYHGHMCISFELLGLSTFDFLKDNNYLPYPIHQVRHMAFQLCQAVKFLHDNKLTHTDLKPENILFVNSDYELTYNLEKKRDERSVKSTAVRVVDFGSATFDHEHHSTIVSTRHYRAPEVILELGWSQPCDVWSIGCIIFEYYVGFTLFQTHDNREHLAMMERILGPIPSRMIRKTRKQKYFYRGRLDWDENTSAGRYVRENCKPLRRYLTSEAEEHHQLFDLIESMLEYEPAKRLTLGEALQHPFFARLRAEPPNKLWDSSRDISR
Sequence of NT-3 growth factor receptor (Homo sapiens) (Q16288 32-839 limits assumed): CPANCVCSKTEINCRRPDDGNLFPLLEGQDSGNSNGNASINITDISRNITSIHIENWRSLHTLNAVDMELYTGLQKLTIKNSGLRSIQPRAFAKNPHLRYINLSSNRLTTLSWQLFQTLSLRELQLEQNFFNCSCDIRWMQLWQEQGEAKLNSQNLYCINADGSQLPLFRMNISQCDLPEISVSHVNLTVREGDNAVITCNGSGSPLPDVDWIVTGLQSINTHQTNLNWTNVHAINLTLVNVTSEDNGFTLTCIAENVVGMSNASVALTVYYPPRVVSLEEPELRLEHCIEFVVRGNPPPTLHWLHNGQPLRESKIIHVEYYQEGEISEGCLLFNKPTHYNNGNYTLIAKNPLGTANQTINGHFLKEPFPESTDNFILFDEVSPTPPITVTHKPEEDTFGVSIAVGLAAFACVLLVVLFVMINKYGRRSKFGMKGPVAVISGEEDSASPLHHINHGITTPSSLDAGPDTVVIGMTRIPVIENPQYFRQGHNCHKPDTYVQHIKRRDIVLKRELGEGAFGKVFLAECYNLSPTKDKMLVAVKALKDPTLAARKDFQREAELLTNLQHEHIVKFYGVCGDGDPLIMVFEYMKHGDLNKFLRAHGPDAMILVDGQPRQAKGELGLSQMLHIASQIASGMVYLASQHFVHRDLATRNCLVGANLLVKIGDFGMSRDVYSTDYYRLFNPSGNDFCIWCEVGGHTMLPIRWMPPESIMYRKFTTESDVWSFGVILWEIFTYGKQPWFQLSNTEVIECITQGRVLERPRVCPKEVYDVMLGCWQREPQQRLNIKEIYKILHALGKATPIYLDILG
Sequence of Inhibitor of nuclear factor kappa-B kinase subunit alpha (Homo sapiens) (O15111 whole entry): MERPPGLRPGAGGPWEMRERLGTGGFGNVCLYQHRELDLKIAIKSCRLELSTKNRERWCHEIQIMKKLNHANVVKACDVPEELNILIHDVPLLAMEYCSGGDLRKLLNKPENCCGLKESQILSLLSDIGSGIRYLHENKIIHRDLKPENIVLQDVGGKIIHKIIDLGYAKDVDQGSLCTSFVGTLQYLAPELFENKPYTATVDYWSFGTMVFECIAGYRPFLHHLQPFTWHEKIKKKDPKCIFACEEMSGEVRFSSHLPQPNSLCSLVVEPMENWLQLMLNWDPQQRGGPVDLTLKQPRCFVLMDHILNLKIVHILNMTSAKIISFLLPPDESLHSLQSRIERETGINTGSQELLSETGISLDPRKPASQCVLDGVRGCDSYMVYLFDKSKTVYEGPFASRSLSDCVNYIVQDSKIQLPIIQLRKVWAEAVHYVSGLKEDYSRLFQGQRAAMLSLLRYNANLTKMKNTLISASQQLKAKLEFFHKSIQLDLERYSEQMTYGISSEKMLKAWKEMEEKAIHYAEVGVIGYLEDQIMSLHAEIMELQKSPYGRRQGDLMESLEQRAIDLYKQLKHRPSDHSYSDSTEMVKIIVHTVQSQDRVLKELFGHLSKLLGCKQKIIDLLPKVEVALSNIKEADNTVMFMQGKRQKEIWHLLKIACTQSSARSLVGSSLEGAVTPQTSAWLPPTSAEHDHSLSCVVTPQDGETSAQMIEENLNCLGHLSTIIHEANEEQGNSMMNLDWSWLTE
Sequence of Maternal embryonic leucine zipper kinase (Homo sapiens) (Q14680 whole entry, looked up): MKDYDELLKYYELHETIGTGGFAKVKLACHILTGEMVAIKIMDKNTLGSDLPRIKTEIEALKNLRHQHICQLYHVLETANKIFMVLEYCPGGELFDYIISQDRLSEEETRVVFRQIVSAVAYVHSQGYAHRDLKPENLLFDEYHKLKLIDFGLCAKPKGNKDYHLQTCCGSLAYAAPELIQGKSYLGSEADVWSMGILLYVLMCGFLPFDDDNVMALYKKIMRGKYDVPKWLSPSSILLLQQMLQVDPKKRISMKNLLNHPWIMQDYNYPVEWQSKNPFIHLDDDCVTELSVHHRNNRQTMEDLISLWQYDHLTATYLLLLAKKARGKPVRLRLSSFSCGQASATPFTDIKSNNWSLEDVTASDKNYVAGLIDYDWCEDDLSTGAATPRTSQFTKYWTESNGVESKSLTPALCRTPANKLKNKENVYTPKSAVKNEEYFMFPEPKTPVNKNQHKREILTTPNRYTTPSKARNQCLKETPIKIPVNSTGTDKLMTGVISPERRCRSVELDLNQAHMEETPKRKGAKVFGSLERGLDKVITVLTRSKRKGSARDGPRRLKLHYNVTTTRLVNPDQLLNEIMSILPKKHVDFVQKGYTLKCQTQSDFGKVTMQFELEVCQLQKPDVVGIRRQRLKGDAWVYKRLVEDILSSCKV

With `C(#Cc1n[nH]c2ccccc12)c1ccncc1` the inhibition [1] was greater than 50%, the IC50 [2] was 3.87 µM and the inhibition [3] was greater than 50%. It also gave an inhibition [4] greater than 50%, a t1/2 [5] of 35 min and an inhibition [6] greater than 50%. The GI50 [7] was 2.43 µM, the IC50 [8] was 39 µM and the inhibition [9] was greater than 50%. It also gave an inhibition [10] greater than 50%, an inhibition [11] greater than 50% and an inhibition [12] greater than 50%. For the same compound, the “growth inhibition (GI)” value [13] was “Active”, the inhibition [14] was greater than 50% and the inhibition [15] was greater than 50%. The inhibition [16] was greater than 50%, the inhibition [17] was greater than 50% and the inhibition [18] was greater than 50%.

Reference: ChEMBL document CHEMBL1629532, “Design, synthesis, and structure-activity relationships of 3-ethynyl-1H-indazoles as inhibitors of the phosphatidylinositol 3-kinase signaling pathway” (J Med Chem, 2010)
